Test [1] in a line: Inhibition of cytochrome-bd oxidase in Mycobacterium bovis BCG assessed as replicating ATP by measuring ATP depletion incubated for 15 hrs in absence of Q203 by BacTiter-Glo luminescence assay. Also noted: species or system Mycobacterium tuberculosis variant bovis BCG. In short, it runs like this: (§1)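 Cultures grown in Middlebrook 7H9 with 0.05% Tween 80, 0.5% glycerol, BSA fraction V, D-glucose and NaCl. Cells pelleted, resuspended in glycerol-free medium at about 10^7 CFU/mL, added to compound dilutions. Plates incubated 15 h at 37°C. BacTiter-Glo reagent added, luminescence read after 12 min to give ATP level. IC50 from curve fitting.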

Test [2] can be described thus: Inhibition of cytochrome-bd oxidase in Mycobacterium bovis BCG assessed as replicating ATP by measuring ATP depletion incubated for 15 hrs in presence of Q203 by BacTiter-Glo luminescence assay. Set-up: species or system Mycobacterium tuberculosis variant bovis BCG. In short, it runs like this:
as §1

With `FS(F)(F)(F)(F)c1ccc(CCNc2ncnc3ccsc23)cc1`, the concentration for half-maximal inhibition (IC50) (as a rule, the concentration at which inhibition is half-maximal) in test [1] was greater than 50 mM; in test [2] it was 27.1 mM.

Take `Clc1ccc(CCNc2ncnc3ccsc23)cc1Cl`: the IC50 is greater than 50 mM in test [1] and 25.6 mM in test [2]. On the same counts, the results for `FC(F)(F)c1cccc(CCNc2ncnc3ccsc23)c1` are greater than 50 mM and 25.6 mM. On the same counts, the results for `c1ccc(CCNc2ncnc3ccsc23)cc1` are greater than 50 mM and 43.3 mM.

`COc1nc2ccc(Br)cc2cc1[C@@H](c1ccccc1)[C@@](O)(CCN(C)C)c1cccc2ccccc12` [BEDAQUILINE]: the values for the IC50 in test [1] and in test [2] were 0.17 mM and 0.09 mM, respectively.

For the compound `FC(F)(F)c1ccc(Oc2ccc(Nc3ncnc4ccccc34)cc2)cc1`, the IC50 in test [1] is greater than 50 mM; in test [2], 0.8 mM. On the same counts, the results for `CN(C)c1ccc(CCNc2ncnc3ccsc23)cc1` are greater than 50 mM and 38.9 mM.

For the compound `FC(F)(F)c1ccc(CCNc2ncnc3ccsc23)cc1`, the IC50 in test [1] is greater than 50 mM; in test [2] it was 33.1 mM. The like results for `COc1ccc(CCNc2ncnc3ccsc23)cc1` were, in that order, greater than 50 mM and 42.8 mM. With `Cc1ccc(CCNc2ncnc3ccsc23)cc1`, the IC50 was greater than 50 mM in test [1] and 40.4 mM in test [2]. On the same counts, the results for `FC(F)(F)c1ccccc1CCNc1ncnc2ccsc12` are greater than 50 mM and 12.4 mM. The like results for `FC(F)(F)Oc1ccc(CCNc2ncnc3ccsc23)cc1` were, in that order, greater than 50 mM and 12.6 mM. With `Clc1ccc(CCNc2ncnc3ccsc23)cc1`, the half-inhibitory concentration (IC50) was greater than 50 mM in test [1] and 30.4 mM in test [2].

For the compound `CC(C)(C)c1ccc(CCNc2ncnc3ccsc23)cc1`, the concentration for half-maximal inhibition (IC50) is greater than 50 mM in test [1] and 5.8 mM in test [2]. The like results for `FC(F)(F)Oc1ccc(CNc2ncnc3ccsc23)cc1` were, in that order, greater than 50 mM and 38.1 mM. On the same counts, the results for `FC(F)(F)Oc1ccc(Nc2ncnc3ccsc23)cc1` are greater than 50 mM and 22.9 mM. For the compound `COc1ccc(CCNc2ncnc3sccc23)cc1`, the IC50 in test [2] is greater than 0.05 mM.

For the origin of these results see ChEMBL document CHEMBL4680071, “Structure guided generation of thieno[3,2-d]pyrimidin-4-amine Mycobacterium tuberculosis bd oxidase inhibitors” (RSC Med Chem, 2021).
